High-throughput results (PubChem)
Only some compounds are listed: those with a hit (about 3.4% of all), similar ones and a draw of the others.
TAAR1 agonist – human TAAR1 agonism. Q96RJ0. CHO RD-HGA16 TAAR1, Fluo-8 calcium fluorescence; vehicle wells 0%, saturating PEA agonist 100%. activation, % at 3 µM. actives 0.99% (n = 360,000). AID 624467;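 active = activation above the mean activation of all test compounds in the run plus 3 SD, cut at about 38% in these data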
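System: CHO-derived RD-HGA16 cells with stable Gα16 and human TAAR1 / Times: 17-24 h plating, Fluo-8 75 min 37 °C, 30 min RT / Technique: calcium-sensitive Fluo-8 signal, excitation 470-495, emission 515-575 nm / Measure: % activation relative to PEA EC100 response / Benchmarks: DMSO and PEA EC100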
TAAR1 antag – antagonists of human TAAR1 | actives 1.5% (n = 360,000) | inhibition, % at 3 µM | CHO RD-HGA16 TAAR1, Fluo-8 calcium fluorescence, antagonist | Q96RJ0;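 active = inhibition above a per-plate cutoff, the mean inhibition of test compounds on that plate plus 3 SD, cut at about 49% in these data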;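 note: 0% = DMSO plus EC80 beta-PEA response and 100% = DMSO alone without agonist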
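Material: RD-HGA16 CHO cells with stable hTAAR1 and Gα16; Dosing: single nominal final test compound concentration of 3 µM; Schedule: seeding 17-24 h prior, 75-min 37 °C, 30-min RT dye loading; Detection: kinetic Fluo-8 calcium fluorescence measurement; Measure: % inhibition from peak post-agonist over basal fluorescence ratio; Benchmarks: vehicle and agonist controls.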
LANA-H2B inh – blocks KSHV LANA binding to histone H2A/H2B | Q9QR71 | cell-free LANA-H2A/H2B peptide, fluorescence polarization | inhibition, % (test concentration not listed) | actives 0.6% (n = 320,000); in the data active = inhibition mostly above about 10%, no sharp cut-off; inactive = mostly below about 6.7%
GPR7 antag – human neuropeptides B/W receptor 1 antagonism; GPR7-expressing cells, fluorescence antagonist assay; inhibition, % at 4.4 µM; actives 1.1% (n = 290,000); in the data active = inhibition above about 16%, passing the limit was not always enough;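 note: cells stimulated with the agonist NPW; 0% = agonist with vehicle and 100% = vehicle without agonist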
Target sequence (P48145 whole entry, looked up): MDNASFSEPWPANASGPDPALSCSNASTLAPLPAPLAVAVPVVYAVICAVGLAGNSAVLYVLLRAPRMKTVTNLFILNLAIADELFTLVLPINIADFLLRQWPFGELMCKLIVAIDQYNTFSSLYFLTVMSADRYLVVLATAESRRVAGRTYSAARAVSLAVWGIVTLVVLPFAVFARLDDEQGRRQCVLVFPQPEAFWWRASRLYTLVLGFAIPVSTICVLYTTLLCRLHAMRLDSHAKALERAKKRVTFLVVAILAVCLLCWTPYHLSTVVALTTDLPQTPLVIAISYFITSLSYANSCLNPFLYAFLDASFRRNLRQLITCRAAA
zfTRPN1 agonist – activates the zebrafish TRPN1 channel; HEK293 zebrafish TRPN1-YFP, Fluo-8 calcium fluorescence; 100% = response to 87 µM carbachol; activation, % at 3 µM; actives 0.18% (n = 220,000);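 active = activation above its plate's cutoff, the mean activation of test wells on that plate plus 3 SD, cut at about 19% in these data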;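 note: 0% = DMSO alone and 100% = 87 µM carbachol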
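Material: zebrafish TRPN1-YFP in HEK293 cells. Doses: one dose of 3 µM, 0.3% DMSO. Incubation: dye 1 h 37 °C plus 30 min RT. Measured by: intracellular calcium fluorescence with Fluo-8.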
TRPML3 ag – agonists of human TRPML3 channel | HEK293 TRPML3-YFP, Fluo-8 calcium fluorescence; 100% = the carbachol control signal | AID 1448 | Q8TDD5 | activation, % at 3 µM | actives 0.29% (n = 220,000);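 active = activation above its plate's cutoff, the mean activation of the plate's test wells plus 3 SD, cut at about 12% in these data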;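 note: 0% = DMSO only wells and 100% = carbachol wells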
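Test system: TRPML3-YFP stable HEK293 cells. Doses: single point at 3 µM. Incubation: dye loading 1 h 37 °C then 30 min ambient, 125 s read. Signal: Fluo-8 calcium dye fluorescence, ex 470-495, em 515-575 nm. Measure: percent activation from peak-to-basal fluorescence ratio, scaled between DMSO and carbachol.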
GPR7 antag conf – human GPR7 antagonism, confirmation assay. shares compounds with GPR7 antag. GPR7-expressing cells, calcium fluorescence antagonist mode. inhibition, % at 4.4 µM. actives 52% (n = 2,400). AID 1952; in the data active = inhibition above about 24%;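 note: stimulated with the GPR7 agonist NPW; 0% = agonist plus vehicle and 100% = vehicle alone without agonist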
MCHR1 antagonist – counter-screen for GPR7 antagonists: antagonists of human MCHR1; inhibition, % at 4.4 µM; AID 2148; shares compounds with GPR7 antag; MCHR1-expressing cells, fluorescence antagonist assay; actives 62% (n = 2,400); in the data active = inhibition above about 22%;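 note: 0% = vehicle with agonist and 100% = vehicle without agonist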
* hit, by the source's call; . = no result given.

SMILES	TAAR1 agonist	TAAR1 antag	LANA-H2B inh	GPR7 antag	zfTRPN1 agonist	TRPML3 ag	GPR7 antag conf	MCHR1 antagonist
O=C(CCCn1c(=O)oc2ccccc21)NC1CCCCCC1	.	.	-7.4	21.0*	-0.3	-0.1	-9.8	-4.1
O=C(Cc1cccs1)N(Cc1ccco1)C1(C(=O)NC2CCCC2)CCCCC1	-0.4	10.1	-3.6	45.9*	-2.3	-0.3	52.7*	45.2*
Cc1ccn2c(CNCCn3cccn3)c(C(=O)N3CCCCCC3)nc2c1	28.2	2.2	-2.6	-0.9	0.7	0.9	.	.
Cc1ccc(S(=O)(=O)/N=C(\N)Nc2nc(C)c3cc(C)c(C)cc3n2)cc1	1.8	-10.0	-3.6	30.4*	-1.1	0.0	13.6	20.7
Cc1nc2ccc(NC(=O)c3cc(S(=O)(=O)N(C)c4ccccc4)ccc3Cl)cc2s1	6.1	29.0	-0.8	-3.4	6.8	0.7	.	.
O=C(c1ccccn1)N(Cc1ccco1)C1(C(=O)NC2CCCC2)CCCCC1	12.7	-4.6	1.1	36.6*	-0.3	0.9	28.4*	20.7
O=C(NCc1cccs1)C1CCN(S(=O)(=O)c2ccc(Br)s2)CC1	12.8	-5.8	-2.9	-5.7	0.0	0.7	.	.
Cn1nnnc1SCCNCC#Cc1ccccc1	7.8	1.9	4.3	25.5*	1.4	0.3	8.5	3.6
COc1ccc(NC(=O)C2(C)CCN2C)cc1OC (stereo not given)	1.4	-17.5	.	.	.	.	.	.
Cc1cc(Cl)ccc1NNC(=O)c1cccs1	1.2	-19.3	0.7	22.9*	-0.5	-0.6	0.6	3.2
CCN(CC)S(=O)(=O)c1cc(C(=O)OC)ccc1Cl	-0.9	1.7	-1.0	36.8*	-0.3	-0.8	-1.5	-3.9
Cc1ccc(C)c(OCCn2cc(C(=O)O)c3ccccc32)c1	2.7	13.3	1.3	95.1*	0.2	0.1	6.2	6.0
COC(=O)c1sc(-c2ccc(C(C)(C)C)cc2)cc1NC(=O)c1ccccc1C(=O)O	-0.7	19.7	0.0	-24.0	-0.6	0.2	.	.
COc1ccc(-n2c(-c3ccccc3)c[n+]3c2CCC3)cc1	7.9	-20.8	-1.8	-3.6	0.5	0.7	.	.
COc1ccccc1-c1noc(CCC(=O)Nc2cc(C(F)(F)F)ccc2Cl)n1	24.0	1.6	-1.8	23.3*	-1.2	-1.5	15.4	32.2*
CC(=O)Nc1ccc(C(=O)OCCC(C)C)cc1	12.8	5.8	2.9	24.7*	0.4	0.5	10.9	-1.5
O=C1c2ccccc2/C(=C\c2ccc(O[C@@H]3CCCCO3)cc2)N1c1ccccc1	3.6	34.3	.	.	.	.	.	.
O=C(c1ccc([N+](=O)[O-])s1)N1CCN(c2ccc(C(F)(F)F)cn2)CC1	-4.0	-1.2	1.0	36.3*	.	.	46.7*	57.9*
CC1Sc2ccc(S(=O)(=O)N3CCN(c4cccc(Cl)c4)CC3)cc2NC1=O (stereo not given)	2.1	-4.1	2.3	-9.0	.	.	.	.
Cc1ccc([C@H]2C(C(=O)O)=CC[C@@H](c3ccc(Cl)cc3)N2S(=O)(=O)c2ccccc2C)cc1	.	.	-2.0	.	.	.	.	.
Nc1[nH]c(=O)ncc1-c1ccc([N+](=O)[O-])cc1	1.9	-10.7	.	.	.	.	.	.
CNC(=O)c1ccc(N(Cc2ccccc2C)S(C)(=O)=O)cc1	0.3	-22.0	-2.9	-8.4	-1.4	1.7	.	.
CC(C)(C)OC(=O)N1CCC(C(=O)Nc2cccc(C(=O)NCCCc3ccccc3)c2)CC1	18.6	47.9	.	.	.	.	.	.
O=C(c1ccc(F)cc1)N(NC(=O)C(O)(c1ccccc1)c1ccccc1)c1ccccc1	4.8	1.4	-2.9	37.4*	-1.3	0.7	46.0*	31.0*
CCOC(=O)c1cccc(NC(=O)c2cnccn2)c1	2.2	-4.8	4.7	-6.0	0.4	0.4	.	.
